The values that follow come from ChEMBL document CHEMBL4513216, “Probing the Open Global Health Chemical Diversity Library for Multistage-Active Starting Points for Next-Generation Antimalarials” (ACS Infect Dis, 2020).

The nature of the series: Toxicity liver stage against HepG2, at 10uM. In kind it is cell-based. Set-up: test concentration 10 uM, cell line HepG2-A16-CD81EGFP. Conditions: human, HepG2-A16-CD81EGFP cells; read-out: INHIBITION
An outline of the steps: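 Uninfected HepG2-A16-CD81EGFP cells, 3 × 10^3 per well, 1536-well, plated on prespotted compound at 10 μM final, parasite-free screening media added to match infected plates; puromycin 10 μM positive, DMSO 0.5% negative; run in parallel with 48 h PbLuc assay at 37 °C, 5% CO2; viability by CellTiter-Glo luminescence, normalized to controls.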
In the case of `CC(C)CN1C(=O)COC[C@@H]1[C@H](O)c1ccc(NC(=O)C2CC2)cc1`, the cytotoxicity at 10 µM came out at 5.76%.

Turning to `Cn1nc(C(=O)N2CC(Oc3nc4c(Cl)cccc4s3)C2)ccc1=O`, the cytotoxicity at 10 µM was 1.48%.

On to `O=C(c1cccnc1)N1CC(S(=O)(=O)c2ccc(Cl)cc2)C1`, for which the cytotoxicity at 10 µM was -0.649%.

With `CC(=O)N1CC(=O)N(c2cnn(C)c2)CC12CCN(Cc1ccco1)C2` (configuration not stated), the cytotoxicity at 10 µM turned out to be 2.41%.

`CC1CCC2(CC1)Nc1ccccc1CO2` (configuration not stated): the cytotoxicity at 10 µM was determined as 4.81%.

With `O=C(Cc1ccc2c(c1)OCC2)Nc1nc[nH]n1`, the cytotoxicity at 10 µM was -2.94%.

`COc1cc(C2SCC(=O)Nc3ccsc32)cc(OC)c1OC` (configuration not stated): the cytotoxicity at 10 µM is -1.88%.

On to `CN(C)S(=O)(=O)N1CCC2(COCc3cnc(-c4ccccc4)nc32)C1` (configuration not stated), for which the cytotoxicity at 10 µM was -13.6%.

In the case of `COc1cc(NC(=O)NCC2CCCO2)cc(OC)c1OC` (configuration not stated), the cytotoxicity at 10 µM was -7.71%.

Consider `CCn1nc(C)c(NC(=O)c2cc(NC(=O)C3CC3)n(C)n2)c1C`, for which the cytotoxicity at 10 µM was -0.916%.

In the case of `Cc1ccc(-c2cc(C(F)(F)F)nc(N3CCOCC3)n2)s1`, the cytotoxicity at 10 µM was determined as 0.452%.

On to `c1ccc(C2Cn3ccnc3CN2Cc2ncc[nH]2)cc1` (configuration not stated), for which the cytotoxicity at 10 µM was -2.8%.

Consider `CCOc1ccc(CN2CCOCC2c2[nH]ncc2C)cc1CO` (configuration not stated), for which the cytotoxicity at 10 µM is -2.92%.

In the case of `Cn1ccc2cc(CC3COCCN(C(=O)c4cccnc4)C3)ccc21` (configuration not stated), the cytotoxicity at 10 µM came out at 7.24%.

`CC(=O)N1CCC1c1cc(N2CCSCC2)nc(C)n1` (configuration not stated): the cytotoxicity at 10 µM was 6.53%.

As for `CCc1nc(N2CCOCC2)ncc1C(=O)NC(c1cccs1)C(C)C` (configuration not stated), the cytotoxicity at 10 µM was determined as 12.3%.

With `Cc1c(C(=O)N[C@@H]2CC[C@@H](N3CCCC3)[C@@H]2O)[nH]c2ccc(F)cc12`, the cytotoxicity at 10 µM is -1.85%.

For the molecule `COc1ccc2[nH]cc(C(=O)N3C[C@@H](O)[C@H](N4CCOCC4)C3)c2c1`, the cytotoxicity at 10 µM was -9.06%.

For `CNCC(=O)N1CCC(c2cccc(Oc3ccccc3)n2)CC1`, the cytotoxicity at 10 µM is -11.7%.

For the molecule `COCC(C)(C)NC(=O)CC(c1ccccc1)C(F)(F)F` (configuration not stated), the cytotoxicity at 10 µM was -50.1%.

Consider `CCCc1nn(Cc2csc(C(C)C)n2)c(=O)o1`, for which the cytotoxicity at 10 µM is -47.7%.

With `CNC(=O)Cn1ccc2ccc(NC(=O)C(C)CSC)cc21` (configuration not stated), the cytotoxicity at 10 µM is -1.1%.

In the case of `CCN1CCN(c2cncc(Cl)n2)CC1`, the cytotoxicity at 10 µM was found to be 11.6%.

Take `CC(C(=O)NCC(C)(C)c1ccc2c(c1)OCO2)n1ccnc1` (configuration not stated): the cytotoxicity at 10 µM was 6.36%.

As for `Cc1cc(C)c(CNc2cnn(CC(O)CN(C)C)c2)c(C)c1` (configuration not stated), the cytotoxicity at 10 µM came to 15%.

Take `Cc1noc(CN(C)c2ccccc2)n1`: the cytotoxicity at 10 µM came to 8.82%.

Regarding `CC(C)c1nc(CC(=O)Nc2cnccc2O)cs1`, the cytotoxicity at 10 µM was determined as 9.89%.

As for `COc1ccccc1OCC(=O)NS(=O)(=O)c1cccnc1`, the cytotoxicity at 10 µM was -4.69%.

Regarding `Cc1cccc(C(=O)NCCNS(=O)(=O)c2cccs2)c1C`, the cytotoxicity at 10 µM was -0.642%.

Regarding `O=C(c1coc(-c2ccccc2)n1)N1CCS(=O)(=O)CC1`, the cytotoxicity at 10 µM was 11.4%.

Take `CCNC(=O)NC(=O)C(C)Nc1ccccc1OCCOC` (configuration not stated): the cytotoxicity at 10 µM worked out at 4%.

As to `CCCC(C)C(=O)Nc1ccc(OC)nc1N1CCN(C(C)=O)CC1` (configuration not stated), the cytotoxicity at 10 µM is -5.46%.

Turning to `COc1ccc(C(CO)NC(=O)Nc2cccc(F)c2)cc1` (configuration not stated), the cytotoxicity at 10 µM was -4.82%.

On to `COc1ccc(C(=O)NS(=O)(=O)c2cncc(Br)c2)c(OC)c1`, for which the cytotoxicity at 10 µM was -0.402%.

Regarding `O=C(CNC(=O)Nc1cccc(Cl)c1SC(F)F)NC1CC1`, the cytotoxicity at 10 µM was found to be 0.797%.

`CC(OCC(F)(F)F)C(=O)N1CCOCC1` (configuration not stated): the cytotoxicity at 10 µM was -11.9%.

As for `Cc1cnn(CC2CCCN2C(=O)Cc2c(C)noc2C)c1` (configuration not stated), the cytotoxicity at 10 µM turned out to be 0.983%.

Regarding `Cc1noc(C)c1CN1CCC(N(C)Cc2noc(C(C)C)n2)C1` (configuration not stated), the cytotoxicity at 10 µM was -6.37%.

Consider `Cc1ncccc1CNCC1CCc2nnc(C(C)C)n2C1` (configuration not stated), for which the cytotoxicity at 10 µM is -6.27%.

Take `CCSc1ccc(C(=O)N2CCCCC2C(=O)NC(C)(C)C)cn1` (configuration not stated): the cytotoxicity at 10 µM was -7.69%.

On to `CC(NCc1cnc(C2CCC2)s1)c1cccc(-n2ccnc2)c1` (configuration not stated), for which the cytotoxicity at 10 µM came out at 4.12%.

Turning to `Cc1nc(C(C)C)sc1C(=O)NCCn1ccnc1`, the cytotoxicity at 10 µM amounted to 1.28%.

As for `Cc1nn(C)c(C)c1CC(=O)NCc1cccnc1OC1CCCC1`, the cytotoxicity at 10 µM is -0.527%.

Regarding `O=C(NC1(c2nccs2)CCCC1)c1cc(C2CC2)[nH]n1`, the cytotoxicity at 10 µM worked out at 2%.

`C=C(C)CN1CCOC(Cn2cncn2)C1` (configuration not stated): the cytotoxicity at 10 µM is -52%.

Regarding `CCCc1nc(Cn2c(=O)n(C)c3ccccc32)no1`, the cytotoxicity at 10 µM is -43%.

For the molecule `CC(C)(C)Oc1ccccc1CNC(=O)C1CCCOC1` (configuration not stated), the cytotoxicity at 10 µM is 0.997%.

Turning to `CCN(C(=O)NCc1ccc(C)cc1OC)C(C)c1cccnc1` (configuration not stated), the cytotoxicity at 10 µM was 6.32%.

As for `COc1ccccc1C1(CNCc2ccc(C#N)cc2)CCOCC1`, the cytotoxicity at 10 µM was 7.62%.

As for `O=C1CCCN1c1cccc(CNCc2nc(C3CC3)no2)c1`, the cytotoxicity at 10 µM was -7.11%.

Regarding `CCC(CNC(=O)N1CCOCC2(CCOCC2)C1)c1ccccc1` (configuration not stated), the cytotoxicity at 10 µM stood at 5.17%.

Take `CC(C)(C)c1nnc(CN2CCC(c3cc4ccccc4[nH]3)CC2)o1`: the cytotoxicity at 10 µM is 24.3%.

As for `Cc1nn(C)c(Oc2cccc(F)c2)c1NC(=O)C1CCCO1` (configuration not stated), the cytotoxicity at 10 µM was -7.64%.

For the molecule `CN(CC1CC1)C(=O)CN(Cc1cccc(O)c1)C1CCC(O)CC1` (configuration not stated), the cytotoxicity at 10 µM is -1.21%.

For `Cc1nccc(NCc2cncc3c2CCN(CCN(C)C)C3)n1`, the cytotoxicity at 10 µM was -104%.

As to `CN(C)C(=O)CO[C@H]1CO[C@@]2(CCN(Cc3ccoc3)C2)C1`, the cytotoxicity at 10 µM is -111%.

`COc1ccc(C)cc1-n1cnnc1C1CCCN(C)C1` (configuration not stated): the cytotoxicity at 10 µM was 6.43%.

`CCN1CC(CN(C)Cc2nc(-c3cccc(Cl)c3)oc2C)CC1=O` (configuration not stated): the cytotoxicity at 10 µM was determined as 6.9%.

Turning to `Cc1nnc(SCC(=O)N2CCc3[nH]nc(C4CCC4)c3C2)o1`, the cytotoxicity at 10 µM was -7.09%.

For `Cc1cc(CNc2cncc(C(=O)N(C)C)n2)c2[nH]c(C)c(C)c2c1`, the cytotoxicity at 10 µM was -12.2%.

Regarding `CC(C)n1cc(C(=O)N2CCC(n3cc(C(C)(C)C)nn3)CC2)cn1`, the cytotoxicity at 10 µM is 1.19%.

`CCC(CC)C(=O)N1CCC2(CC1)c1ccccc1[C@@H](OC)[C@@H]2O`: the cytotoxicity at 10 µM was found to be 6.75%.

`O=C(c1nc(=O)[nH]c2ccccc12)N1CCCC(CC2CC2)(C(=O)O)C1` (configuration not stated): the cytotoxicity at 10 µM came out at 6.56%.

As for `COCC(NC(=O)c1cc(NC(C)=O)ccc1Cl)c1ccnn1C` (configuration not stated), the cytotoxicity at 10 µM was -2.22%.

`CCOc1ccc(C(=O)CCC(=O)N(C)Cc2snnc2C)cc1C`: the cytotoxicity at 10 µM was -2.29%.

With `CC(C)=CCN1Cc2nnc(C3CCOCC3)n2C(Cc2c[nH]cn2)C1` (configuration not stated), the cytotoxicity at 10 µM is -9.36%.

Turning to `CCC[C@H]1CN(C(=O)c2cc(-c3cccs3)n(C)n2)C[C@@H]1N`, the cytotoxicity at 10 µM was -1.02%.

In the case of `CCn1nc(CC(C)C)cc1C(=O)N1C[C@H](O)[C@@H](N2CCCCC2)C1`, the cytotoxicity at 10 µM stood at 20.7%.

`c1cn(Cc2nnc(C3CCN(C4CCOCC4)CC3)n2C2CC2)cn1`: the cytotoxicity at 10 µM amounted to 0.442%.

As for `Cc1cc(C(=O)N2CCCC(c3cc(C(F)(F)F)[nH]n3)C2)[nH]n1` (configuration not stated), the cytotoxicity at 10 µM was -6.79%.

As to `CC(C)n1ncc2cc(NC(=O)N3CCC(CO)CC3)cnc21`, the cytotoxicity at 10 µM is -14.5%.

Take `CC(C)c1nc(CN2CCCC2Cn2cncn2)no1` (configuration not stated): the cytotoxicity at 10 µM is -7.3%.

In the case of `NC(=O)CN1CCCN(C(=O)CCOc2ccccc2Cl)CC1`, the cytotoxicity at 10 µM is -6.73%.

Regarding `CCCc1noc(CCC(=O)N2CCCC2c2cccs2)n1` (configuration not stated), the cytotoxicity at 10 µM is -14.4%.

Regarding `COc1ccc(C)cc1CN(C)CC(=O)NC1(C)CCS(=O)(=O)C1` (configuration not stated), the cytotoxicity at 10 µM was found to be 1.28%.

Regarding `COc1ccc(-c2noc(CN3CCCC3Cn3cccn3)n2)cc1` (configuration not stated), the cytotoxicity at 10 µM was determined as 2.88%.

With `COCc1nc(C(=O)N2CCCC2c2ccncc2)cs1` (configuration not stated), the cytotoxicity at 10 µM is -11.4%.

As to `O=C(NCC1CCOC1)N1CCN(Cc2ccc3c(c2)CCO3)CC1` (configuration not stated), the cytotoxicity at 10 µM was -4.2%.

Take `O=C(C1COCCO1)N1CCN(Cc2ccc3c(c2)CCO3)CC1` (configuration not stated): the cytotoxicity at 10 µM is -5.99%.

Regarding `CC(=O)N(C)c1nc(CN2CCOC(Cn3cc(C)cn3)C2)cs1` (configuration not stated), the cytotoxicity at 10 µM was -7%.

Turning to `COCc1nc(C(=O)N2CCCCC2Cn2cc(C)cn2)cs1` (configuration not stated), the cytotoxicity at 10 µM stood at 3.18%.

Take `FC(F)CNc1cnc(C2CCNCC2)cn1`: the cytotoxicity at 10 µM amounted to 0.83%.

For `CN1CCCCC1c1cncc(Cl)n1` (configuration not stated), the cytotoxicity at 10 µM was found to be 0.995%.

`O=S(=O)(NCC1OCCc2cn(CC3CCOCC3)nc21)C1CC1` (configuration not stated): the cytotoxicity at 10 µM was 11.2%.

With `Cc1ccc(Nc2ncnc3c2CCN(CC2CCOC2)CC3)cc1` (configuration not stated), the cytotoxicity at 10 µM is 5.32%.

In the case of `O=C(c1ccco1)N1C[C@H]2CCCN(Cc3ccc(F)cc3)[C@H]2C1`, the cytotoxicity at 10 µM was 0.255%.

Turning to `Cc1cc(CN2CC[C@]3(C[C@@H](OCC(=O)N(C)C)CO3)C2)no1`, the cytotoxicity at 10 µM was -105%.

Take `O=C1NCC[C@]12CN(CC1CCOCC1)C[C@H]2c1ccccc1`: the cytotoxicity at 10 µM stood at 6.59%.

On to `CC(C)N1CCO[C@H]2CN(Cc3cc[nH]n3)C[C@H]21`, for which the cytotoxicity at 10 µM was -108%.

Turning to `CCc1nc(-c2ccnc(N3CCNCC3)n2)no1`, the cytotoxicity at 10 µM was determined as 11.9%.

Regarding `CN1CCN(c2ncnc3c2CCN(S(=O)(=O)C2CC2)CC3)CC1`, the cytotoxicity at 10 µM was -112%.

Regarding `CNC(=O)C1Cn2ccnc2C2(CCN(Cc3cccc(C)n3)CC2)O1` (configuration not stated), the cytotoxicity at 10 µM worked out at 7.67%.

With `CO[C@@H]1CCN(Cc2ccoc2)[C@H]1Cc1ccccc1`, the cytotoxicity at 10 µM turned out to be 7.46%.

As to `O=C(c1cccnc1)N1CCCC2(COCCN(c3ccccc3)C2)C1` (configuration not stated), the cytotoxicity at 10 µM was 2.17%.

As to `COCCN1Cc2nccn2CC(COCc2csc(C)n2)C1` (configuration not stated), the cytotoxicity at 10 µM came out at 6.22%.

`CCS(=O)(=O)N1CCCC2(COCCN(c3nnc(C)o3)C2)C1` (configuration not stated): the cytotoxicity at 10 µM turned out to be 8.88%.

For the molecule `COc1ccccc1CC(=O)N1C[C@@H]2CC[C@H]1CN(Cc1cscn1)C2`, the cytotoxicity at 10 µM is -1.87%.
